Test results as given in ChEMBL document CHEMBL3286255, “Rational design and synthesis of novel thiazolidin-4-ones as non-nucleoside HIV-1 reverse transcriptase inhibitors” (Bioorg Med Chem, 2014).

Legend:
[1] = Selectivity index, ratio of CC50 for human TZM-bl cells to EC50 for X4 tropic Human immunodeficiency virus 1 3B subtype B; format: toxicity, cell-based; conditions: read-out: Ratio CC50/EC50
[2] = Selectivity index, ratio of CC50 for human TZM-bl cells to EC50 for R5 tropic Human immunodeficiency virus 1 ADA5 subtype B; format: toxicity, cell-based; conditions: read-out: Ratio CC50/EC50
[3] = system: Human immunodeficiency virus 1; test: Antiviral activity against R5 tropic Human immunodeficiency virus 1 VB59 subtype C infected in human TZM-bl cells assessed as reduction in virus-induced cytopathic effect after 48 hrs by luminescence assay; format: functional, organism-based
Procedure, shortened: (§1)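 TZM-bl cells (HeLa-derived; CD4, CXCR4, CCR5; LTR-driven luciferase) seeded 1×10^4/well, left overnight at 37 °C, 5% CO2, then infected with 400 TCID50 virus for 2 h. Serial compound dilutions added in duplicate, only at levels giving >50% viability. […] Mean of two independent assays; nevirapine as positive control.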

[4] = Selectivity index, ratio of CC50 for human TZM-bl cells to EC50 for R5 tropic Human immunodeficiency virus 1 VB59 subtype C; format: toxicity, cell-based; conditions: read-out: Ratio CC50/EC50
[5] = Selectivity index, ratio of CC50 for human TZM-bl cells to EC50 for X4 tropic Human immunodeficiency virus 1 UG070 subtype D; format: toxicity, cell-based; conditions: read-out: Ratio CC50/EC50
[6] = system: Human immunodeficiency virus 1; test: Antiviral activity against X4 tropic Human immunodeficiency virus 1 3B subtype B infected in human TZM-bl cells assessed as reduction in virus-induced cytopathic effect after 48 hrs by luminescence assay; format: functional, organism-based; procedure, shortened: as §1
[7] = system: Human immunodeficiency virus 1; test: Antiviral activity against R5 tropic Human immunodeficiency virus 1 ADA5 subtype B infected in human TZM-bl cells assessed as reduction in virus-induced cytopathic effect after 48 hrs by luminescence assay; format: functional, organism-based; procedure, shortened: as §1
[8] = system: Human immunodeficiency virus 1; test: Antiviral activity against X4 tropic Human immunodeficiency virus 1 UG070 subtype D infected in human TZM-bl cells assessed as reduction in virus-induced cytopathic effect after 48 hrs by luminescence assay; format: functional, organism-based; procedure, shortened: as §1
[9] = Cytotoxicity against human TZM-bl cells after 48 hrs by MTT assay; format: cell-based
Procedure, shortened: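 TZM-bl cells seeded 1×10^4/well and left overnight at 37 °C, 5% CO2. Medium then replaced with a two-fold dilution series of compound in quadruplicate. […] Mean of three independent assays.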

[10] = system: Human immunodeficiency virus; test: Inhibition of HIV reverse transcriptase at 100 ug/ml after 1 hr by ELISA relative to control
Procedure, shortened: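 Kit ELISA for HIV RT. Template/primer, biotin- and DIG-labelled dNTPs and RT enzyme in lysis buffer incubated 1 h at 37 °C. Product captured on streptavidin, detected with anti-DIG-peroxidase and ABTS substrate, and read at 405 nm. Percent inhibition calculated against a no-inhibitor sample.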

[11] = Human immunodeficiency virus 1, VB59 subtype C, TZM-bl, 48 h, read-out: EC50
[12] = Human immunodeficiency virus 1, 3B subtype B, TZM-bl, 48 h, read-out: EC50
[13] = Human immunodeficiency virus 1, ADA5 subtype B, TZM-bl, 48 h, read-out: EC50
[14] = Human immunodeficiency virus 1, UG070 subtype D, TZM-bl, 48 h, read-out: EC50

SMILES | selectivity ratio [1] | selectivity ratio [2] | EC50 [3, 11] [µM] | selectivity ratio [4] | selectivity ratio [5] | EC50 [6, 12] [µM] | EC50 [7, 13] [µM] | EC50 [8, 14] [µM] | CC50 at 48 h [9] [µM] | inhibition [10] [%] | EC50 ([3]; tzm-bl) | EC50 ([8]; tzm-bl) | EC50 ([6]; tzm-bl) | EC50 ([7]; tzm-bl)
O=C1CSC(c2c(F)cccc2F)N1c1ncnc2[nH]cnc12 (configuration not stated) | 1.11 | 1.45 | 38.6 | 1.05 | 0.71 | 36.3 | 27.8 | 56.5 | 40.5 | 70.4 | – | – | – | –
O=C1CSC(c2c(Cl)cccc2Cl)N1c1ncnc2[nH]cnc12 (configuration not stated) | 1.1 | 1.11 | – | – | – | 11.8 | 11.7 | – | 13.1 | 50.2 | – | – | – | –
Cc1ccnc(N2C(=O)CSC2c2ccc(C#N)cc2)n1 (configuration not stated) | 1.41 | 2.2 | – | – | – | 85.7 | 55 | – | 121 | 43.5 | Not Active | Not Active | – | –
N#Cc1ccc(NN2C(=O)CSC2c2c(Cl)cccc2Cl)cc1 (configuration not stated) | 2.14 | 12 | 25.7 | 2.54 | 1.76 | 30.3 | 5.42 | 36.9 | 65.3 | 22.2 | – | – | – | –
COc1cc(OC)nc(N2C(=O)CSC2c2c(OC)cccc2OC)n1 (configuration not stated) | 49.3 | 37.8 | 7.28 | 21.5 | 17.6 | 3.17 | 4.13 | 8.87 | 156 | 93.8 | – | – | – | –
Cc1cc(N2C(=O)CSC2c2c(F)cccc2F)nc(C)c1Br (configuration not stated) | 192 | 95.9 | 0.77 | 87.2 | 134 | 0.35 | 0.7 | 0.5 | 67.1 | 81.8 | – | – | – | –
N#Cc1ccc(C2SCC(=O)N2c2ccc(C#N)cc2)cc1 (configuration not stated) | 1.1 | 1.22 | 55.7 | 1.34 | 1.18 | 67.8 | 61.2 | 63.4 | 75 | – | – | – | – | –
Cc1cc(N2C(=O)CSC2c2ccc(C#N)cc2)nc(C)c1Br (configuration not stated) | – | 1.11 | – | – | – | – | 39.1 | – | 43.8 | 37.5 | – | – | Not Active | –
O=C(NN1C(=O)CSC1c1c(Cl)cccc1Cl)c1ccncc1 (configuration not stated) | 4.64 | 17.5 | 26.3 | 6.47 | – | 36.7 | 9.72 | – | 170 | 18.9 | – | Not Active | – | –
COc1cc(OC)nc(N2C(=O)CSC2c2c(F)cccc2Cl)n1 (configuration not stated) | 545 | 614 | 0.32 | 307 | 409 | 0.18 | 0.16 | 0.24 | 98.2 | 95.4 | – | – | – | –
N#Cc1ccc(N2C(=O)CSC2c2c(Cl)cccc2Cl)nc1 (configuration not stated) | 2.92 | 13 | < 7.13 | 8.4 | 8.4 | 20.5 | 4.62 | 7.13 | 60 | 42 | – | – | – | –
O=C1CSC(c2c(F)cccc2F)N1Nc1ccccn1 (configuration not stated) | 5.19 | 5.56 | 16.8 | 5.36 | 3.69 | 17.3 | 16.2 | 24.4 | 90.1 | 64.7 | – | – | – | –
COc1cc(OC)nc(N2C(=O)CSC2c2ccc(C#N)cc2)n1 (configuration not stated) | 1.27 | 1.51 | – | – | – | 68 | 57 | – | 86.5 | 12.2 | Not Active | Not Active | – | –
Cc1cc(C)nc(N2C(=O)CSC2c2ccc(C#N)cc2)n1 (configuration not stated) | 0.97 | 1.13 | – | – | – | 115 | 99.3 | – | 113 | 41.5 | Not Active | Not Active | – | –
Cc1cc(C)nc(N2C(=O)CSC2c2ccc(C#N)cc2)c1 (configuration not stated) | 3.66 | 5.62 | 46.5 | 3.18 | 2.9 | 40.4 | 26.4 | 51.1 | 148 | 37.9 | – | – | – | –
O=C(NN1C(=O)CSC1c1c(F)cccc1Cl)c1ccncc1 (configuration not stated) | – | – | – | – | – | – | – | – | 105 | 81.7 | – | – | Not Active | Not Active
Cc1ccc(S(=O)(=O)NN2C(=O)CSC2c2c(Cl)cccc2Cl)cc1 (configuration not stated) | 2.57 | 16.6 | – | – | – | 29.4 | 4.55 | – | 75.7 | 57.9 | Not Active | Not Active | – | –
Cc1cccc(C)c1C1SCC(=O)N1NC(=O)c1ccncc1 (configuration not stated) | 1.47 | 2.29 | – | – | 1.11 | 29.4 | 18.9 | 38.8 | 43.4 | 14.2 | Not Active | – | – | –
Cc1cc(N2C(=O)CSC2c2ccc(C#N)cc2)no1 (configuration not stated) | 1.57 | 1.72 | 68.7 | 2.04 | – | 88.7 | 81.1 | – | 140 | 27.6 | – | – | – | –
COc1cccc(OC)c1C1SCC(=O)N1c1cc(C)on1 (configuration not stated) | 11 | – | 20.2 | 6.18 | 6.77 | 11.3 | – | 18.4 | 125 | 62.2 | – | – | – | Not Active
Cc1cc(N2C(=O)CSC2c2c(Cl)cccc2[N+](=O)[O-])nc(C)c1Br (configuration not stated) | – | – | – | – | – | – | – | – | – | 77.8 | – | – | – | –
